# Screening results from PubChem BioAssay.
# This excerpt belongs to a sample that is enriched for hits.
# T cruzi growth-1 = T. cruzi intracellular proliferation inhibitors, primary screen, cell-based, beta-gal Tulahuen parasites, NIH3T3 host, luminescence | T. cruzi beta-gal in NIH3T3, GalScreen luminescence, 90 h | inhibition, % at 8.34 µM | 5.9% of 77,000 active | AID 624255, 2012;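 active = mean inhibition above about 93%, with at least 55% of replicates each passing it, limit read from the data, passing the limit was not always enough; inconclusive = only one of those two conditions holds; inactive = neither condition holds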
# IDH1 R132H inh = inhibitors of IDH1 R132H reductase, primary screen, biochemical, plate reader, single point; inhibition, % at 10 µM; AID 624101, 2012; 0.18% of 70,000 active; diaphorase/resazurin fluorescence, 60 min; in the data active = inhibition above about 34%; inconclusive = no clear call, values can overlap the other calls; inactive = below about 11%;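 also: 0% = DMSO and 100% = no enzyme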
# GASC1 inh = inhibitors of GASC-1 (KDM4C) histone demethylase, primary screen, biochemical, single concentration HTS. GST-KDM4C 2-372, H3K9me3 peptide, LANCE TR-FRET. inhibition, % at 12.5 µM. 0.15% of 96,000 active. AID 720574, 2013;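 active = mean replicate inhibition above about 25%, with at least 55% of replicates also reaching it, limit read from the data, passing the limit was not always enough; inconclusive = only one of those two conditions met; inactive = neither condition met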
# Target sequence (Q9H3R0 2-372 limits assumed): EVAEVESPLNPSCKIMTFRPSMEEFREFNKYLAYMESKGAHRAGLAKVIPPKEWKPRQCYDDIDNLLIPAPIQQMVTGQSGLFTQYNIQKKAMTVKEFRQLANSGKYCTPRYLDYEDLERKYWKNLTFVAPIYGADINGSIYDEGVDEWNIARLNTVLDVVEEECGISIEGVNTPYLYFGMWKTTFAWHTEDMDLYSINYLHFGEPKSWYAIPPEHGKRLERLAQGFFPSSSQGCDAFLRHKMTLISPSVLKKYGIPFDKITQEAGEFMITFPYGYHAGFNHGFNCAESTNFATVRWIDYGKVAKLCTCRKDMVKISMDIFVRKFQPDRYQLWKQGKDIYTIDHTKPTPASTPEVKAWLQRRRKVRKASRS
#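 System: N-terminal GST-fused human GASC-1 (KDM4C) fragment, residues 2-372; amount: enzyme final amount 10 nM; incubation: reaction 30 min RT, detection step 1 h RT; medium: HEPES buffer, pH 7.5, plus ascorbate; technique: LANCE TR-FRET, Eu antibody, ULight-streptavidin, EDTA, ex 340 nm, em 618/671 nm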
# T cruzi growth-2 = T. cruzi intracellular proliferation inhibitors, confirmation, cell-based, NIH3T3 host, beta-gal parasite, luminescence, cherry-pick | shares compounds with T cruzi growth-1 | T. cruzi beta-gal in NIH3T3, GalScreen luminescence, 90 h | inhibition, % at 8.35 µM | 72% of 5,600 active | AID 651739, 2012;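 active = mean replicate inhibition above about 95% and at least 55% of replicates individually reaching it, limit read from the data; inconclusive = only one of the two criteria is met; inactive = neither criterion is met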
# T cruzi growth-3 = inhibitors of intracellular T. cruzi replication, confirmation, NIH3T3 host cells, beta-gal parasites, cherry-pick, set 2. AID 651740, 2012. shares compounds with T cruzi growth-1. 21% of 5,600 active. inhibition, % at 2.09 µM. T. cruzi beta-gal in NIH3T3, GalScreen luminescence, 90 h;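 active = mean inhibition above about 95%, with at least 55% of replicates also reaching it, limit read from the data; inconclusive = meets just one of the two conditions; inactive = meets neither condition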;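 also: plate controls were neutral control median for no effect and positive control median for full effect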
# 3T3 cytotox = cytotoxicity in mouse NIH/3T3 fibroblasts, confirmation, cytotoxicity control for T. cruzi proliferation inhibitor project, cell-based, cherry-pick, single point. AID 651742, 2012. 14% of 5,600 active. cytotoxicity (signal decrease), % at 8.35 µM. NIH/3T3 viability, CellTiter-Glo ATP luminescence, 90 h. shares compounds with T cruzi growth-1;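 active = mean signal decrease across replicates above about 35% based on untreated-well scatter, with enough replicates individually passing, limit read from the data; inconclusive = no rule stated though some were filed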;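 also: 0% = median of neutral control wells and 100% = median of positive control wells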
# 3T3 cytotox 2 = NIH/3T3 fibroblast cytotoxicity, confirmation, cytotoxicity control, cell-based, cherry-pick, single point, set 2. shares compounds with T cruzi growth-1. NIH/3T3 viability, CellTiter-Glo ATP luminescence, 90 h. inhibition, % at 24.9 µM. 56% of 5,600 active;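 active = mean loss of cell viability signal at or above a set limit, and enough replicates individually reaching it; inconclusive = meets only the mean limit or only the replicate share; inactive = meets neither condition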;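 also: 0% = median of neutral control wells and 100% = median of positive control wells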
# * hit, by the source's call; ? = inconclusive; / = not tested or not shown; ! = not active in a repeat.
SMILES,T cruzi growth-1,IDH1 R132H inh,GASC1 inh,T cruzi growth-2,T cruzi growth-3,3T3 cytotox,3T3 cytotox 2
COc1ccccc1C#Cc1ccc([C@H]2[C@@H](CO)N3CCCCN(C(=O)C4CCCC4)C[C@@H]23)cc1,117.9*,/,/,101.4*,105.4*,?,70.8*
CC(C)CC#Cc1ccc2c(c1)O[C@@H](CN(C)C(=O)c1ccccc1F)[C@@H](C)CN([C@H](C)CO)S2(=O)=O,99.5*,0.5,-1.0,88.9,89.6,24.4,102.7*
Cc1ccc(C)c(NC(=O)C(Cc2ccccc2)N2C(=O)c3ccccc3C2=O)c1 (configuration not stated),/,0.2,/,/,/,/,/
C[C@@H]1CN([C@@H](C)CO)S(=O)(=O)c2ccc(-c3ccncc3)cc2O[C@@H]1CN(C)S(=O)(=O)c1ccccc1F,/,0.9,0.6,/,/,/,/
COc1cccc2cc(-c3nnc(SCC(=O)N4c5ccccc5Sc5ccccc54)n3C)oc12,/,1.1,/,/,/,/,/
CCN(C(=O)CSc1nc2sc(C)c(C)c2c(=O)n1-c1ccccc1)c1ccccc1,/,-0.3,/,/,/,/,/
C[C@@H]1CN([C@H](C)CO)C(=O)c2cc(C#Cc3ccccc3F)cnc2O[C@@H]1CN(C)S(=O)(=O)c1ccccc1F,105.7*!,0.0,-2.3,107.3*,69.1,55.3*,53.7*
Cc1ccc(O)c(/C=N/NC(=O)CCCCCCC(=O)Nc2ccccc2O)c1,/,-0.4,/,/,/,/,/
O=C(CN1C(=O)c2ccc([N+](=O)[O-])cc2C1=O)Nc1ccccc1-c1ccccc1,/,-0.5,/,/,/,/,/
O=C(NC1CCC1)[C@@H]1[C@@H](CO)[C@@H]2Cn3c(ccc(-c4cccc(F)c4)c3=O)[C@H]1N2Cc1cocn1,100.4*,/,0.1,61.0,16.6,21.4,12.0
O=C(CSc1nnc(-c2cccnc2)n1-c1cccc(C(F)(F)F)c1)c1ccc(F)cc1,/,-0.3,/,/,/,/,/
c1ccc(-c2nn3c(Cn4cnc5ccccc54)nnc3s2)nc1,/,-0.3,/,/,/,/,/
CO[C@@H]1CN(C)C(=O)c2ccc(NC(=O)C3CC3)cc2OC[C@H](C)N(C(=O)c2cccnc2)C[C@H]1C,41.7,0.1,1.8,/,/,/,/
Cc1ccc(S(=O)(=O)Nc2ccc3c(c2)C(=O)N([C@H](C)CO)C[C@H](C)[C@@H](CN(C)S(=O)(=O)c2ccc(F)cc2)OCCCC[C@H](C)O3)cc1,/,/,4.3,/,/,/,/
C[C@H]1CN([C@@H](C)CO)S(=O)(=O)c2ccc(C3=CCCC3)cc2O[C@H]1CN(C)C(=O)C1CCCCC1,88.8,/,0.5,/,/,/,/
OC[C@@H]1[C@H](c2ccc(C#Cc3ccccc3)cc2)[C@@H]2CN(CC3CCOCC3)CCCCN12,104.4*,/,-0.7,106.0*,81.3,31.7,103.2*
COc1ccccc1-c1ccc([C@@H]2[C@@H](C#N)N(C(=O)C3CC3)[C@H]2CO)cc1,103.8*,/,-1.6,41.9,41.0,5.5,20.9
CC(C)(O)[C@@H]1Cc2cc3ccc(=O)oc3cc2O1,/,-0.7,/,/,/,/,/
C=C(C(=O)/C=C/C(C)(C)O)C1CC2O[C@]2(C)C(=O)[C@H]1OC(=O)CC(C)C (some centres not stated),/,-0.1,/,/,/,/,/
Cc1nc2ccccc2nc1OCC(=O)c1ccc(Cl)cc1,/,1.4,/,/,/,/,/
C[C@@H]1CN([C@H](C)CO)C(=O)Cc2cc(NS(=O)(=O)c3ccc(Cl)cc3)ccc2O[C@H]1CN(C)Cc1ccc(Cl)c(Cl)c1,97.1*,0.2,-3.1,107.5*,107.2*,-0.9,102.5*
COC(=O)c1cc(OC)c(OC)cc1NC(=O)CCN1C(=O)c2ccccc2C1=O,/,-0.2,/,/,/,/,/
C[C@@H]1CN([C@@H](C)CO)C(=O)c2c(c3ccccc3n2C)-c2ccccc2CO[C@@H]1CN(C)Cc1cccnc1,135.3*,6.1,1.7,99.1*,13.1,19.0,69.0*
CC(=O)N1CC[C@H]2[C@H](CO)Nc3ccc(C#Cc4ccccc4F)cc3[C@H]21,/,/,-2.8,/,/,/,/
O=C(Nc1cc(F)ccc1F)N1CCCCN2[C@H](C1)[C@H](c1ccc(-c3cncnc3)cc1)[C@@H]2CO,102.6*,/,-0.2,6.1,8.9,-21.5,4.2
SMILES,T cruzi growth-1,IDH1 R132H inh,GASC1 inh,T cruzi growth-2,T cruzi growth-3,3T3 cytotox,3T3 cytotox 2
C[C@H]1CN([C@@H](C)CO)S(=O)(=O)c2ccc(/C=C/c3ccccc3)cc2O[C@@H]1CN(C)C(=O)NC1CCCC1,99.1*,/,-2.4,?,56.2,-1.5,96.0*
COCC#Cc1ccc2c(c1)O[C@@H](CN(C)S(=O)(=O)c1cccc(F)c1)[C@H](C)CN([C@@H](C)CO)S2(=O)=O,64.3,-1.4,-0.8,/,/,/,/
O=C(CSc1nc2nc3c(cc2c(=O)n1-c1ccccc1)CCCC3)Nc1ccc(Cl)cc1,/,0.1,/,/,/,/,/
Cc1nnc(NCc2ccco2)[nH]c1=O,/,0.1,/,/,/,/,/
Cc1ccc(-n2c(C)nnc2SCC(=O)Nc2cccc(C)c2C)cc1,/,0.4,/,/,/,/,/
COc1ccc(-c2ccc3c(c2)O[C@H](CN(C)C(C)=O)[C@@H](C)CN([C@@H](C)CO)S3(=O)=O)cc1,50.4,0.2,9.2,/,/,/,/
COc1ccc(NC(=O)Nc2ccc3c(c2)C(=O)N([C@@H](C)CO)C[C@H](C)[C@H](CN(C)Cc2ccc(Cl)c(Cl)c2)OCCCC[C@@H](C)O3)cc1,124.9*,0.2,-0.4,101.2*,115.4*,11.3,-8.0
